Measured values gathered from unrelated publications.
Each line is one published result; the experiments were not run side by side.
Effect on: cell growth or viability

Structure (SMILES)	cell line	assay	conditions	measurement	value
Cc1ccc(C(=O)NCc2ccsc2)cc1C#Cc1cn(C2CCCC2)c2ncnc(N)c12	32D	–	–	GI50	> 1000 nM
C[C@@H]1[C@H](O)[C@@H](C)/C=C/C=C/C=C/C=C/C=C/C=C/C=C/[C@H](O[C@@H]2O[C@H](C)[C@@H](O)[C@H](N)[C@@H]2O)C[C@@H]2O[C@](O)(C[C@@H](O)C[C@@H](O)[C@H](O)CC[C@@H](O)C[C@@H](O)CC(=O)O[C@H]1C)C[C@H](O)[C@H]2C(=O)O	DH82	MTS	200 µM, 72 h	inhibition	42%
c1ccc(-c2ccc(CNCC3(N4CCCC4)COC3)o2)cc1	U-87 MG	–	30 µM, 48 h	viability	0.534%
COc1ccc2occ(/C=C/c3cc(OC)c(OC)c(OC)c3)c(=O)c2c1	HSC-2	MTT	23 h	CC50	4200 nM
COc1ccc(-c2ccc(-c3ccc(C(=N)N)nc3)s2)cc1Cl	EKVX	SRB	–	GI50	1790 nM
COc1ccc2occ(/C=C/c3ccc(O)cc3)c(=O)c2c1	HSC-2	MTT	23 h	CC50	< 390 nM
CCn1c(=O)c(-c2cc(NC(=O)Nc3ccccc3)c(F)cc2Br)cc2cnc(NC)cc21	32D	–	–	GI50	> 3000 nM
CC#CC(=O)N1CC[C@@H](n2cc(-c3ccc(Oc4c(F)cccc4F)cc3)c3c(N)n[nH]c(=O)c32)C1	DOHH-2	ATP luminescence	72 h	GI50	8580 nM
COc1ccc(NC(=O)c2c(Nc3ccccc3)sc(C(=O)NN=Cc3cc(OC)c(OC)c(OC)c3)c2NC(C)=O)cc1	HCT-116	SRB	1 µM, 48 h	viability	78.4%
COC(=O)c1c(C)ncn1CC(c1c[nH]c2ccc(C)cc12)c1c[nH]c2ccc(C)cc12	DH82	MTS	20 µM, 24 h	inhibition	11.3%
Cn1nnc2c(C(N)=O)ncn2c1=O	AGS	–	–	EC50	310000 nM
COc1ccc(NC(=O)c2c(Nc3ccccc3)sc(C#N)c2NC(=O)CNc2ccccc2Cl)cc1	HCT-116	SRB	10 µM, 48 h	viability	62.9%
CCOC(=O)c1c(C)ncn1CC(c1cn(C)c2ccc([N+](=O)[O-])cc12)c1cn(C)c2ccc([N+](=O)[O-])cc12	DH82	MTS	200 µM, 72 h	inhibition	43%
CC(C)Cc1nn(C)c(=O)c2c(SCCCO)n(Cc3cnc(NCCCCCN)c4ccccc34)cc12	Raji	MTT	96 h	EC50	24 nM
COCCn1cc(C#Cc2cc(C(=O)NCc3ccsc3)ccc2C)c2c(N)ncnc21	32D	–	–	GI50	> 3000 nM
COc1ccc(NC(=O)c2c(Nc3ccccc3)sc(C#N)c2NC(=O)CNc2ccccc2[N+](=O)[O-])cc1	HCT-116	SRB	10 nM, 48 h	viability	90.4%
COc1ccc(/C=C/c2coc3ccc(OC)cc3c2=O)cc1	HSC-2	MTT	6.7 h	CC50	21000 nM
COc1ccc(C=NNC(=O)c2sc(Nc3ccccc3)c(C(=O)Nc3ccc(OC)cc3)c2NC(C)=O)cc1	HCT-116	SRB	0.1 µM, 48 h	viability	72.5%
Cc1ccc(C(=O)NCc2ccsc2)cc1C#Cc1cn(C)c2ncnc(N)c12	32D	–	–	GI50	106 nM
COc1ccc(NC(=O)c2c(Nc3ccccc3)sc(C(=O)NN=Cc3ccccc3)c2NC(C)=O)cc1	HCT-116	SRB	1 nM, 48 h	viability	101%
FC1CCN(C2(CNCc3ccc(-c4ccccc4Cl)o3)COC2)C1 (centres unmarked)	U-87 MG	–	30 µM, 48 h	viability	45.4%
COc1ccc(NC(=O)c2c(Nc3ccccc3)sc(C(=O)NN=Cc3ccc(C)cc3)c2NC(C)=O)cc1	HCT-116	SRB	10 nM, 48 h	viability	90.2%
CC(C)Cc1nn(C)c(=O)c2c(SCCCO)n(Cc3cc(NCCCCCN)nc4ccccc34)cc12	Raji	MTT	96 h	EC50	55 nM
COc1ccc(NCC(=O)Nc2c(C#N)sc(Nc3ccccc3)c2C(=O)Nc2ccc(OC)cc2)cc1	HCT-116	SRB	1 nM, 48 h	viability	99.5%
CC(C)Cc1nn(C)c(=O)c2c(SCCCO)n(Cc3ccnc(NCCCCCN)c3)cc12	Raji	MTT	96 h	EC50	690 nM
COc1ccc(-c2ccc(-c3ccc(C(=N)N)nc3)s2)cc1	OVCAR-8	SRB	–	GI50	2120 nM
